Experimental data from ChEMBL document CHEMBL2057078, “Synthesis and in vitro antiproliferative activity of new 11-aminoalkylamino-substituted 5H- and 6H-indolo[2,3-b]quinolines; structure-activity relationships of neocryptolepines and 6-methyl congeners” (Bioorg Med Chem, 2012).
Where a name gives a salt, the structure may show the parent alone.

Assays:
MV4-11 = test: Antiproliferative activity against human MV4-11 cells after 72 hrs by MTT assay; type: functional, cell-based; conditions: MV4-11, 72 h
Outline: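 Leukemia cells cultured in RPMI 1640 at 37 °C, 5% CO2. Plated at 1 × 10⁴ cells/well 24 h ahead, then 72 h with compound at 0.001–10 µg/mL. MTT (stock 5 mg/mL) added, formazan dissolved with a DMF/SDS lysing mixture for 24 h, OD read at 570 nm. IC50 vs untreated control; triplicates, 3–5 repeats.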

A549 [1] = test: Antiproliferative activity against human A549 cells after 72 hrs by SRB assay; type: functional, cell-based; conditions: A549, 72 h
Outline: (§1)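 Cells grown in RPMI 1640+OptiMEM (50:50) with 2 mM L-glutamine and 5% FBS at 37 °C, 5% CO2. Plated at 1 × 10⁴ cells/well 24 h before treatment, then exposed 72 h to 0.001–10 µg/mL compound (from 1 mg/mL stock in DMSO/medium). TCA-fixed, stained with 0.4% SRB in 1% acetic acid, dye extracted with 10 mM Tris, read at 540 nm. IC50 vs untreated control; triplicates, 3–5 experiments.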

HCT-116 = test: Antiproliferative activity against human HCT116 cells after 72 hrs by SRB assay; type: functional, cell-based; conditions: HCT-116, 72 h; outline: as §1
BALB/3T3 [2] = test: Antiproliferative activity against mouse BALB/3T3 cells after 72 hrs by SRB assay; type: cell-based; conditions: BALB/3T3, 72 h
Outline: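 Mouse fibroblasts kept in Dulbecco's medium with 2 mM L-glutamine, 1.0 mM sodium pyruvate and 10% FBS at 37 °C, 5% CO2. Seeded at 1 × 10⁴ cells/well a day before dosing, then 72 h exposure to 0.001–10 µg/mL. SRB staining after TCA fixation, Tris extraction, OD 540 nm. IC50 relative to untreated cells; triplicate wells, 3–5 independent runs.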

BALB/3T3 [3] = test: Selectivity ratio of IC50 for mouse BALB/3T3 cells to IC50 for human HCT116 cells
A549 [4] = test: Selectivity ratio of IC50 for human A549 cells to IC50 for human HCT116 cells; type: functional
BALB/3T3 [5] = test: Selectivity ratio of IC50 for mouse BALB/3T3 cells to IC50 for human A549 cells
Nucleic Acid = test: Binding affinity to salmon fish sperm DNA assessed as hypochromic effect by UV-Vis absorption spectroscopic analysis at pH 7; type: nucleic-acid assay; conditions: Salmonidae
Outline: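 UV–vis absorption titration in pH 7.0 phosphate buffer with 2.5% DMSO at 20 °C, 1 cm quartz cuvette. Compound held at 50 µmol/L with DNA added from 0 to 1.0 µmol/L. Binding assessed from absorbance change using a 1/ΔA versus 1/[DNA] plot.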

Row | IC50 (MV4-11) | IC50 (A549 [1]) | IC50 (HCT-116) | K (Nucleic Acid) | Compound | IC50 (BALB/3T3 [2]) | Ratio IC50 (BALB/3T3 [3]) | Ratio IC50 (A549 [4]) | Ratio IC50 (BALB/3T3 [5])
1 | 1.31 µM | – | – | – | Cn1c2nc3ccccc3c-2c(Cl)c2ccccc21 [11-CHLORONEOCRYPTOLEPINE] | – | – | – | –
2 | 0.447 µM | – | – | – | Cn1c2nc3ccccc3c-2c(NCCc2c[nH]c3ccccc23)c2cc(Cl)ccc21 | – | – | – | –
3 | 0.53 µM | – | – | – | Cn1c2nc3ccccc3c-2c(NCCCO)c2cc(Cl)ccc21 | – | – | – | –
4 | 18.8 µM | – | – | – | Cn1c2ccccc2c2c(NCCc3c[nH]c4ccccc34)c3cc(Cl)ccc3nc21 | – | – | – | –
5 | 1.21 µM | – | – | – | COc1ccc2c(c1)c(Cl)c1c3ccccc3nc-1n2C | – | – | – | –
6 | 0.578 µM | – | – | – | CCN(CC)CCCC(C)Nc1c2c3ccccc3nc-2n(C)c2ccc(Br)cc12 (configuration not stated) | – | – | – | –
7 | 0.669 µM | 6.09 µM | 5.5 µM | – | Cn1c2ccccc2c2c(NCCCCN)c3cc(Cl)ccc3nc21 | 9.01 µM | – | – | –
8 | 0.068 µM | 0.761 µM | 0.195 µM | – | Cn1c2nc3ccccc3c-2c(NCCCN)c2cc(Cl)ccc21 | 0.401 µM | 4 | 4 | –
9 | 0.703 µM | 1.59 µM | 0.989 µM | – | Cn1c2nc3ccccc3c-2c(NCCCO)c2cc(Br)ccc21 | 1.2 µM | – | – | –
10 | 0.106 µM | 7.39 µM | 1.75 µM | – | CN1CCCN(c2c3c4ccccc4nc-3n(C)c3ccc(Cl)cc23)CC1 | 6.41 µM | 4 | 4 | –
11 | 0.456 µM | 8.28 µM | 6.99 µM | – | Cn1c2ccccc2c2c(NCCN)c3cc(Cl)ccc3nc21 | 10.4 µM | – | – | –
12 | 0.012 µM | 0.543 µM | 0.274 µM | 2.93 ×10⁵ L/mol | Cn1c2nc3ccccc3c-2c(NCCCN)c2cc(Br)ccc21 | 0.869 µM | 3 | – | 3

Continued, compound first:

Row | Compound | IC50 (MV4-11) | IC50 (A549 [1]) | IC50 (HCT-116) | K (Nucleic Acid) | IC50 (BALB/3T3 [2]) | Ratio IC50 (BALB/3T3 [3]) | Ratio IC50 (A549 [4]) | Ratio IC50 (BALB/3T3 [5])
13 | CN(C)CCCNCc1c2c3ccccc3nc-2n(C)c2ccc(Cl)cc12 | 3.46 µM | – | – | – | – | – | – | –
14 | Cn1c2nc3ccccc3c-2c(N2CCOCC2)c2ccccc21 | 0.164 µM | 1.51 µM | 1.79 µM | – | 1.61 µM | – | – | –
15 | Cn1c2nc3ccccc3c-2c(NCCc2c[nH]c3ccccc23)c2ccccc21 | 0.871 µM | – | – | – | – | – | – | –
16 | Cn1c2nc3ccccc3c-2c(NCCCCN)c2ccccc21 | 0.1 µM | 0.911 µM | 0.669 µM | – | 0.936 µM | – | – | –
17 | CN1CCCN(c2c3c4ccccc4nc-3n(C)c3ccc(Br)cc23)CC1 | 0.737 µM | 4.54 µM | 1.16 µM | – | 7.6 µM | – | – | –
18 | Cn1c2nc3ccccc3c-2c(NCCCO)c2ccccc21 | 0.17 µM | 0.973 µM | 0.714 µM | – | 0.635 µM | – | – | –
19 | CN1CCCN(c2c3c4ccccc4nc-3n(C)c3ccccc23)CC1 | 7.17 µM | – | – | – | – | – | – | –
20 | Cn1c2ccccc2c2c(N3CCOCC3)c3cc(Cl)ccc3nc21 | > 25 µM | – | – | – | – | – | – | –
21 | COc1ccc2c(c1)c(NCCCO)c1c3ccccc3nc-1n2C | 0.135 µM | 1.01 µM | 0.278 µM | – | 0.807 µM | 4 | 4 | –
22 | Cn1c2ccccc2c2c(NCCCO)c3cc(Cl)ccc3nc21 | 6.21 µM | – | – | – | – | – | – | –
23 | COc1ccc2c(c1)c(NCCCN)c1c3ccccc3nc-1n2C | 0.102 µM | 0.407 µM | 0.155 µM | – | 0.978 µM | 3 | – | 3
24 | Cn1c2nc3ccccc3c-2c(Cl)c2cc(Br)ccc21 | 0.81 µM | – | – | – | – | – | – | –
25 | CN(C)CCNc1c2cc(Cl)ccc2nc2c1c1ccccc1n2C | 2.83 µM | – | – | – | – | – | – | –
26 | COc1cccc2c1C(=O)c1c(O)c3c(c(O)c1C2=O)C[C@@](O)(C(=O)CO)C[C@@H]3O[C@H]1C[C@H](N)[C@H](O)[C@H](C)O1 [DOXORUBICIN HYDROCHLORIDE] | 0.006 µM | 0.329 µM | 0.39 µM | – | 1.08 µM | – | – | –
27 | Cn1c2nc3ccccc3c-2c(NCCCCN)c2cc(Cl)ccc21 | 0.68 µM | – | – | – | – | – | – | –
28 | COc1ccc2c(c1)c(NCCCCN)c1c3ccccc3nc-1n2C | 0.132 µM | 0.674 µM | 0.657 µM | – | 1.62 µM | – | – | –
29 | CCN(CC)CCCC(C)Nc1c2c3ccccc3nc-2n(C)c2ccc(Cl)cc12 (configuration not stated) | 0.78 µM | – | – | – | – | – | – | –
30 | CN1CCCN(c2c3cc(Cl)ccc3nc3c2c2ccccc2n3C)CC1 | 0.773 µM | 11.2 µM | 8 µM | – | > 25 µM | – | – | –
31 | CCN(CC)CCCC(C)Nc1c2cc(Cl)ccc2nc2c1c1ccccc1n2C (configuration not stated) | 5.25 µM | – | – | – | – | – | – | –
32 | CCN(CC)CCCC(C)Nc1c2c3ccccc3nc-2n(C)c2ccccc12 (configuration not stated) | 0.721 µM | – | – | – | – | – | – | –
33 | Cn1c2nc3ccccc3c-2c(NCCCCN)c2cc(F)ccc21 | 0.095 µM | 0.785 µM | 0.178 µM | – | 0.853 µM | 4 | 4 | –
34 | Cn1c2ccccc2c2c(NCCCN)c3cc(Cl)ccc3nc21 | 0.8 µM | 7.38 µM | 4.49 µM | 3.28 ×10⁵ L/mol | 9.8 µM | – | – | –
35 | Cn1c2nc3ccccc3c-2c(NCCCCN)c2cc(Br)ccc21 | 0.091 µM | 0.579 µM | 0.209 µM | – | 0.742 µM | 3 | – | 3
36 | CN1CCCN(Cc2c3c4ccccc4nc-3n(C)c3ccc(Cl)cc23)CC1 | 3.44 µM | – | – | – | – | – | – | –
37 | Cn1c2nc3ccccc3c-2c(NCCCN)c2ccccc21 | 0.066 µM | 0.205 µM | 0.302 µM | – | 0.884 µM | 3 | – | 3
